These results are taken from ChEMBL document CHEMBL4715925, “Sulfamoylbenzamide-based Capsid Assembly Modulators for Selective Inhibition of Hepatitis B Viral Replication” (ACS Med Chem Lett, 2021).

Series [1] in a line: Cytotoxicity against human HepG2 2.2.15 cells assessed as reduction in cell viability incubated for 5 days by MTT assay. Type of series: cell-based. Particulars: time 5 day. In outline: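 HepG2.2.15 cells were incubated with compound, then cell viability was measured. Mean ± SD of three independent experiments.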
Background: Tetrazolium assays rely on reduction of a dye to a coloured formazan, in cell work by metabolically active cells.

Series [2] can be described thus: Selectivity index, ratio of CC50 for human […] cells to EC50 for Hepatitis B virus. Type of series: toxicity. Particulars: read-out: Ratio CC50/EC50.
The next series deals with Hepatitis B virus. In words: Antiviral activity against Hepatitis B genotype D virus infected in HepG2 2.2.15 cells assessed as inhibition of viral DNA incubated for 5 days by qPCR analysis. Type of series: functional, cell-based. The settings on record: HepG2 2.2.15, 120 h. Summed up:
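HepG2.2.15 cells were incubated with compound for 5 days. HBV DNA was then purified from the culture supernatant and quantified by real-time PCR.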
In general terms: Quantitative PCR measures a nucleic acid by following its amplification.

Series [3] is described as follows: AUClast in Sprague-Dawley rat at 5 mg/kg, po by LC-MS/MS analysis. Type of series: ADME, organism-based. Also on record: time 0 - last, route oral, dose 5 mg/kg. The settings on record: in vivo. In outline:
(§1)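 Male SD rats, 5 mg/kg given i.v. or p.o.; plasma concentration–time courses followed. Parameters: Tmax, Cmax, terminal T1/2, AUClast, AUC to infinity, total plasma clearance, Vss, oral bioavailability (Ft). Values are mean ± SD of at least three independent experiments.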

Series [4] in a line: Stability in rat plasma assessed as compound remaining at 5 uM incubated for 4 hrs by LC-MS/MS analysis. Type of series: ADME, cell-free. Particulars: read-out: Stabilty. In outline:
(§2)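 Incubated in rat or human plasma at 37 °C for 4 h; result is % compound remaining. n = 3, mean ± SD.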

A short description of series [5]: Half life in Sprague-Dawley rat at 5 mg/kg, po by LC-MS/MS analysis. Type of series: ADME, organism-based. The settings on record: in vivo. Summed up: as §1
The next series deals with Cytochrome P450 2D6 (Homo sapiens, UniProt P10635). As to the kind of experiment: Inhibition of human liver microsome CYP2D6 using dextromethorphan as substrate incubated for 20 mins by LC-MS/MS with HPLC analysis. Type of series: ADME, microsomes. In outline:
(§3)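 Cocktail-substrate assay in human liver microsomes; IC50 reported for CYP1A2, 2C9, 2C19, 2D6 and 3A4. n = 3, mean ± SD.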
A general note: Liver microsomes are a subcellular fraction often used to study metabolism.

A short description of series [6]: AUClast in Sprague-Dawley rat at 5 mg/kg, iv by LC-MS/MS analysis. Type of series: ADME, organism-based. Also on record: route intravenous, time 0 - last, dose 5 mg/kg. The settings on record: in vivo. Summed up: as §1
A short description of series [7]: AUC (0 to infinity) in Sprague-Dawley rat at 5 mg/kg, po by LC-MS/MS analysis. Type of series: ADME, organism-based. Also on record: time infinity, route oral, dose 5 mg/kg. Particulars: in vivo. Summed up: as §1
The next series has as its target Cytochrome P450 2C9 (Homo sapiens, UniProt P11712). In words: Inhibition of human liver microsome CYP2C9 using tolbutamide as substrate incubated for 20 mins by LC-MS/MS with HPLC analysis. Type of series: ADME, microsomes. Summed up:
as §3

The nature of series [8]: Cmax in Sprague-Dawley rat at 5 mg/kg, po by LC-MS/MS analysis. Type of series: ADME, organism-based. The arrangement: route oral, dose 5 mg/kg. The settings on record: in vivo. In outline: as §1
Series [9] is described as follows: Half life in Sprague-Dawley rat at 5 mg/kg, iv by LC-MS/MS analysis. Particulars: in vivo. Type of series: ADME, organism-based. Summed up:
as §1

A short description of series [10]: Metabolic stability in rat liver microsomes assessed as compound remaining at 1 uM incubated for 30 mins by LC-MS/MS analysis. The settings on record: read-out: Stabilty. Type of series: ADME, Microsome. In outline: (§4)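 Phase-I stability in rat or human liver microsomes, given as % remaining after 30 min, with half-life also derived. n = 3, mean ± SD.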
The next series concerns the target Cytochrome P450 3A4 (Homo sapiens, UniProt P08684). As to the kind of experiment: Inhibition of human liver microsome CYP3A4 using […] as substrate incubated for 20 mins by LC-MS/MS with HPLC analysis. Type of series: ADME, microsomes. In outline: as §3
A short description of series [11]: Protein binding in human plasma at 5 uM incubated for 4 hrs by LC-MS/MS analysis. Type of series: ADME, cell-free. Particulars: read-out: PPB (converted).
Series [12] can be described thus: AUC (0 to infinity) in Sprague-Dawley rat at 5 mg/kg, iv by LC-MS/MS analysis. The arrangement: time infinity, route intravenous, dose 5 mg/kg. Type of series: ADME, organism-based. The settings on record: in vivo. In outline: as §1
In the next series the target is Cytochrome P450 2C19 (Homo sapiens, UniProt P33261). In words: Inhibition of human liver microsome CYP2C19 using S-mephenytoin as substrate incubated for 20 mins by LC-MS/MS with HPLC analysis. Type of series: ADME, microsomes. Summed up:
as §3

The nature of series [13]: Metabolic stability in rat liver microsomes assessed as half life at 1 uM incubated for 30 mins by LC-MS/MS analysis. Type of series: ADME, Microsome. Summed up: as §4
For series [14], the target named is Voltage-gated inwardly rectifying potassium channel KCNH2 (Homo sapiens, UniProt Q12809). In words: Inhibition of human ERG by fluorescence polarization assay.
Sequence of Voltage-gated inwardly rectifying potassium channel KCNH2 (Q12809 whole entry): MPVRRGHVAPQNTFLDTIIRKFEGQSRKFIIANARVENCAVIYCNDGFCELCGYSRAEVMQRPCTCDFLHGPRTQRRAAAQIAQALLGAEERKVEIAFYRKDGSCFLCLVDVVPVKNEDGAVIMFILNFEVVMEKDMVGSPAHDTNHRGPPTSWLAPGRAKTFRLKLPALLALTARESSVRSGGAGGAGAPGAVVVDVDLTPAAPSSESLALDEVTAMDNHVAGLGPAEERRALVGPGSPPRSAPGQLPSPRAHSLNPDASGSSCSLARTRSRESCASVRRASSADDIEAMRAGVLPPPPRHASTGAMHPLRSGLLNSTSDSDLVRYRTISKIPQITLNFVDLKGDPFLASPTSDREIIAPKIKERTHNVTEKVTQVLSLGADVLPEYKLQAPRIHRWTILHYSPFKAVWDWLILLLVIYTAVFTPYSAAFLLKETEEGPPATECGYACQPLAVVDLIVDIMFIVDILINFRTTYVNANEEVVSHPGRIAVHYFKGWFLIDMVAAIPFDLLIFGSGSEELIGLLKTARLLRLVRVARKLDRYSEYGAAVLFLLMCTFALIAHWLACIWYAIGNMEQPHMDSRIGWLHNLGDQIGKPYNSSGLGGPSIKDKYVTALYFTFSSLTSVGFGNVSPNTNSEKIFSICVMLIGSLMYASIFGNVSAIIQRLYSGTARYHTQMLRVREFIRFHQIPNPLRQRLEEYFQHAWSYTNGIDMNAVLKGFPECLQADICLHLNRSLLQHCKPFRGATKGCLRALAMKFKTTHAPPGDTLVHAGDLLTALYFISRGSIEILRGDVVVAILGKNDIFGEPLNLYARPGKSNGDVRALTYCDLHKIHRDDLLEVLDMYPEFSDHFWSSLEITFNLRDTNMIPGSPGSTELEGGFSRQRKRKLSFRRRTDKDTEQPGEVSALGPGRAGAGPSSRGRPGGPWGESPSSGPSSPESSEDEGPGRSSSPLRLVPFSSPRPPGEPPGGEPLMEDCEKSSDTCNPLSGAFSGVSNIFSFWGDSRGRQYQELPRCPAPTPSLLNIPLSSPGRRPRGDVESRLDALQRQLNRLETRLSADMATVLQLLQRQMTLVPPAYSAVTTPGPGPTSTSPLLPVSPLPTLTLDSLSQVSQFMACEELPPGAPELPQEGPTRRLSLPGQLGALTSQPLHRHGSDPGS
The nature of series [15]: Stability in human plasma assessed as compound remaining at 5 uM incubated for 4 hrs by LC-MS/MS analysis. Type of series: ADME, cell-free. The settings on record: read-out: Stabilty. Summed up: as §2
Series [16] can be described thus: Volume of distribution at steady state in Sprague-Dawley rat at 5 mg/kg, iv by LC-MS/MS analysis. Type of series: ADME, organism-based. The settings on record: in vivo, read-out: Vdss. Summed up: as §1
Series [17] is described as follows: Tmax in Sprague-Dawley rat at 5 mg/kg, po by LC-MS/MS analysis. The settings on record: in vivo. Type of series: ADME, organism-based. Summed up: as §1
The nature of series [18]: Protein binding in rat plasma at 5 uM incubated for 4 hrs by LC-MS/MS analysis. Particulars: read-out: PPB (converted). Type of series: ADME, cell-free.
A short description of series [19]: Metabolic stability in human liver microsomes assessed as half life at 1 uM incubated for 30 mins by LC-MS/MS analysis. Type of series: ADME, Microsome. In outline:
as §4

For a further series, the target named is T1, Cytochrome P450 1A2 (Homo sapiens, UniProt P05177).
T1 sequence (P05177 whole entry): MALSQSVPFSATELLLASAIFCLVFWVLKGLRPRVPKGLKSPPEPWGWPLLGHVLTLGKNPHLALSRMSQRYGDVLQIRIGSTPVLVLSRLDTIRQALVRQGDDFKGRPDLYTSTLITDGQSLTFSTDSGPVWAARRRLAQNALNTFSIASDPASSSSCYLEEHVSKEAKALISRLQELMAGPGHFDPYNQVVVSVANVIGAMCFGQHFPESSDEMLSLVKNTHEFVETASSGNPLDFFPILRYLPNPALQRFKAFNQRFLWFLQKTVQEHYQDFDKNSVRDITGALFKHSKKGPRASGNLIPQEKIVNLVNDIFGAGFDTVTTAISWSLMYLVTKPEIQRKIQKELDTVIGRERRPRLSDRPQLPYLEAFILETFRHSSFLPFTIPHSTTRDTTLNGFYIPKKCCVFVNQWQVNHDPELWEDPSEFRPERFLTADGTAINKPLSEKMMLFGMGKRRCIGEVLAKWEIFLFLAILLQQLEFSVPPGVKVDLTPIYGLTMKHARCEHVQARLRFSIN
In words: Inhibition of human liver microsome CYP1A2 using phenacetin as substrate incubated for 20 mins by LC-MS/MS with HPLC analysis. Type of series: ADME, microsomes. In outline:
as §3

Series [20] can be described thus: Metabolic stability in human liver microsomes assessed as compound remaining at 1 uM incubated for 30 mins by LC-MS/MS analysis. Type of series: ADME, Microsome. The settings on record: read-out: Stabilty. In outline:
as §4

The nature of series [21]: Oral bioavailability in Sprague-Dawley rat at 5 mg/kg by LC-MS/MS analysis. Type of series: ADME, organism-based. The settings on record: in vivo. In outline: as §1
The nature of series [22]: Clearance in Sprague-Dawley rat at 5 mg/kg, iv by LC-MS/MS analysis. The settings on record: in vivo. Type of series: ADME, organism-based. In outline:
as §1

Sequence of Cytochrome P450 2D6 (P10635 whole entry): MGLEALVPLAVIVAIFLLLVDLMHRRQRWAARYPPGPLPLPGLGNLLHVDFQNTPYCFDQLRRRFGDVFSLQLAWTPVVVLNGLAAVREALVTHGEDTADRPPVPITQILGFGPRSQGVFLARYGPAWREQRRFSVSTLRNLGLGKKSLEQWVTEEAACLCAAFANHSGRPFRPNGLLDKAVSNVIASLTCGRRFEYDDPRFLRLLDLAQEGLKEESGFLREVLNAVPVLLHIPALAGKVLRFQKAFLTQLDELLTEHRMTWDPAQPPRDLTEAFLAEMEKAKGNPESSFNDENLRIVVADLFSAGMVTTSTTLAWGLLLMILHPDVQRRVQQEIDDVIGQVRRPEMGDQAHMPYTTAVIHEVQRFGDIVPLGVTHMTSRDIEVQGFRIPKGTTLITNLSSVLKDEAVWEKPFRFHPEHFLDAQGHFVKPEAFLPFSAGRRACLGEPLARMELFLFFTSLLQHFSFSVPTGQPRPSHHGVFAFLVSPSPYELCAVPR
Sequence of Cytochrome P450 3A4 (P08684 whole entry): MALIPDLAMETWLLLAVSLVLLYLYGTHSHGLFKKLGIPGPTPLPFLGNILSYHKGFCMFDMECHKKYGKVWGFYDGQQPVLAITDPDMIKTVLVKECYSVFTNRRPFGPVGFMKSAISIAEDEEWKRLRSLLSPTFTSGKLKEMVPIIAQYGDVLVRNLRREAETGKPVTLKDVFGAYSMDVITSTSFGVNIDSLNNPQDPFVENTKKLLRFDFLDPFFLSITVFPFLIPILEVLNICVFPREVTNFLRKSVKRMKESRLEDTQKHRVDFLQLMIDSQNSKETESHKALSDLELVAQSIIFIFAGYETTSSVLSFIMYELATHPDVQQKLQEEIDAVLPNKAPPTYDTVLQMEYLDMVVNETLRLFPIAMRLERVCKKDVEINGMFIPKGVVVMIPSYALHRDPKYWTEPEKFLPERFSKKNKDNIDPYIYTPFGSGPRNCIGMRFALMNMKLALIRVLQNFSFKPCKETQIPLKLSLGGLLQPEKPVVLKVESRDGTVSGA
Sequence of Cytochrome P450 2C19 (P33261 whole entry): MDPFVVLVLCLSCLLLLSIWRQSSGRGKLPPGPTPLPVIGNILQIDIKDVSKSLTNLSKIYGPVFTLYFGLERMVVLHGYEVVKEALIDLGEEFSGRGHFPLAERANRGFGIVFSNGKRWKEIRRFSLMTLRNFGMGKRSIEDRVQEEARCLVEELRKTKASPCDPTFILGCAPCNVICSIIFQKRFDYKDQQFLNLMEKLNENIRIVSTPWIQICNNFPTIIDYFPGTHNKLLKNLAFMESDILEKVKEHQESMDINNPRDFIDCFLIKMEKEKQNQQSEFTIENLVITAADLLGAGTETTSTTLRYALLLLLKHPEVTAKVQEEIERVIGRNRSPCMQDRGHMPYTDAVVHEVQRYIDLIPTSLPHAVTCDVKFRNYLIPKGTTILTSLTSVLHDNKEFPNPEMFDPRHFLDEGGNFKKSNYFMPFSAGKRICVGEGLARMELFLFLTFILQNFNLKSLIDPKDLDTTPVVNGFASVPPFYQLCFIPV
Sequence of Cytochrome P450 2C9 (P11712 whole entry): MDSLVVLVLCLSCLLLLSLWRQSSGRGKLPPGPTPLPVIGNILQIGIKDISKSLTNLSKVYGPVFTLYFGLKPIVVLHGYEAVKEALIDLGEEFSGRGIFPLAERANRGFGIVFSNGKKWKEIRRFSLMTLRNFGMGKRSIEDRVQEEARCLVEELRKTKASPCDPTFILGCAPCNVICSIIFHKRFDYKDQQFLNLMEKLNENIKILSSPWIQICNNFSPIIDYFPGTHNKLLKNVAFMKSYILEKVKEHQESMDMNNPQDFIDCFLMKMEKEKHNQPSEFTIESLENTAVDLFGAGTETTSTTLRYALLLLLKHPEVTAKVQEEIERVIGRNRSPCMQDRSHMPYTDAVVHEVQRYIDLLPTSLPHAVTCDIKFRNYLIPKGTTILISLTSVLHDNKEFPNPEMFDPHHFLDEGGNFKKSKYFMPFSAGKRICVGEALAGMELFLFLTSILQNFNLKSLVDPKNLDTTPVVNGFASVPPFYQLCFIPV

Take `Nc1cc(F)c(S(=O)(=O)N2CCC(O)CC2)cc1C(=O)Nc1cccc(F)c1`: in [1], the CC50 (usually the concentration at which the toxic effect on the cells reaches its halfway point) at 120 h is 29.3 µM. Besides, the selectivity ratio in series [2] amounted to 35.3. In addition, the EC50 (usually the concentration that produces a half-maximal response) in the series with Hepatitis B virus was found to be 0.83 µM.
In the case of `Nc1cc(F)c(S(=O)(=O)N2CCC(O)CC2)cc1C(=O)Nc1ccc(F)c(Cl)c1`, the CC50 at 120 h in series [1] came out at 18.5 µM. Besides, the selectivity ratio in [2] amounted to 22.3. Besides, the EC50 in the series with Hepatitis B virus was determined as 0.83 µM.
Turning to `Nc1cc(F)c(S(=O)(=O)N2CCC(O)CC2)cc1C(=O)Nc1ccc(C(F)(F)F)c(Cl)c1`, in series [1], the CC50 at 120 h worked out at 8.7 µM. In addition, in the series with Hepatitis B virus, the EC50 is more than 3.3 µM.
In the case of `Nc1cc(F)c(S(=O)(=O)N2CCC(O)CC2)cc1C(=O)Nc1cc(F)c(F)c(F)c1`, the CC50 at 120 h in [1] came out at 19.7 µM. Moreover, in series [2], the selectivity ratio turned out to be 73. Besides, in the series with Hepatitis B virus, the EC50 came out at 0.27 µM.
For the compound `Nc1cc(F)c(S(=O)(=O)N2CCC(O)CC2)cc1C(=O)Nc1ccc(F)c(C(F)F)c1`, the AUC(0-t) (usually the area under the concentration-time curve up to a stated or last time point) in [3] was 1150 ng·h/mL; in [6] it was 2310 ng·h/mL. The CC50 at 120 h in [1] is 47.5 µM. For the same compound, the remaining at 4 h, 5 µM was 99.6% in series [4] and 100% in series [15]. In addition, the values for the half-life in series [5] and in series [9] were 5.16 h and 2.55 h, respectively. The IC50 (in general, the concentration that inhibits the measured activity by half) is 26.7 µM on Cytochrome P450 2D6; 25.2 µM against Cytochrome P450 2C9; 20.8 µM on Cytochrome P450 3A4; 19 µM at Cytochrome P450 2C19; more than 10 µM in [14]; 45.5 µM against Cytochrome P450 1A2. Further, the figures for the total exposure AUC(0-inf) in series [7] and in [12] were 1230 ng·h/mL and 2330 ng·h/mL, respectively. The Cmax (in general, the highest concentration seen after dosing) in series [8] was determined as 280 ng/mL. Besides, the remaining at 0.5 h, 1 µM stood at 54.1% in series [10] and 40.5% in series [20]. The results for the fraction unbound at 4 h, 5 µM in series [11] and in series [18] were 0.029 and 0.108, respectively. The half-life (as a rule, the time in which the quantity being followed falls by half) at 1 µM in series [13] came out at 0.488 h; in [19], 0.51 h. In addition, in [16], the Vd was 3.59 L/kg. Besides, in [17], the Tmax (commonly the time at which the peak concentration occurs) came to 1.33 h. In addition, the selectivity ratio in series [2] was 164. The bioavailability (in general, dose-corrected exposure relative to a reference, in per cent) in series [21] worked out at 49.9%. The clearance (commonly the volume of plasma or blood freed of the substance per unit of time) in [22] was 36 mL/min/kg. In the series on Hepatitis B virus, the 50% effective concentration (EC50) is 0.29 µM.
For the compound `Nc1cc(F)c(S(=O)(=O)N2CCC(O)CC2)cc1C(=O)Nc1ccc(Cl)c(Cl)c1`, the CC50 at 120 h in series [1] turned out to be 20.4 µM. Also, the selectivity ratio in [2] worked out at 9.9. For the same compound, the EC50 in the series on Hepatitis B virus is 2.07 µM.
Regarding `Nc1cc(F)c(S(=O)(=O)N2CCC(O)CC2)cc1C(=O)Nc1ccc(F)cc1`, in series [1], the 50% cytotoxic concentration (CC50) at 120 h was found to be 45.8 µM. The selectivity ratio in [2] was 80.4. In the series on Hepatitis B virus, the EC50 was determined as 0.57 µM.
Regarding `O=C(Nc1cc(F)c(F)c(F)c1)c1ccc(F)c(S(=O)(=O)N2CCC(O)CC2)c1`, in series [1], the CC50 at 120 h was 8.6 µM. The selectivity ratio in series [2] was found to be 8.3. The EC50 in the series with Hepatitis B virus is 1.04 µM.
